According to ChEMBL document CHEMBL4017460, “A Tobramycin Vector Enhances Synergy and Efficacy of Efflux Pump Inhibitors against Multidrug-Resistant Gram-Negative Bacteria” (J Med Chem, 2017):
Converted amounts (≈) assume the structure as drawn. The source made the active and inactive calls. The calls are words filed in the database; no cut-off is given here.

Assays:
[1] = test system: Pseudomonas aeruginosa; assay: Induction of membrane destabilization in Pseudomonas aeruginosa PAO1 assessed as increase in tetracycline uptake at 5 ug/ml measured at 1 min interval for 30 mins by fluorescence assay; type: functional
[2] = test system: Pseudomonas aeruginosa PAO1; assay: Inhibition of RND efflux pump in Pseudomonas aeruginosa PAO1 assessed as potentiation of minocycline-induced antibacterial activity by measuring minocycline MIC at 8 ug/ml after 18 to 24 hrs by microbroth dilution assay (reference value: 8 ug/ml)
How it was run: (§1)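 Absolute minocycline MIC taken from checkerboard broth dilution with a fixed 8 μg/mL adjuvant. Inoculum was a 0.5 McFarland saline suspension diluted 1:50 in MHB, incubated 37 °C for 18 h. MIC is the lowest concentration with no growth.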

[3] = test system: Pseudomonas aeruginosa; assay: Antibacterial activity against Pseudomonas aeruginosa PAO1 after 18 to 24 hrs by microbroth dilution assay; type: functional
How it was run: (§2)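 Checkerboard in MHB: antibiotic 2-fold diluted along one axis, test agent 2-fold diluted along the other. Overnight culture standardized to 0.5 McFarland in saline, diluted 1:50 in MHB, added to wells, incubated 37 °C for 18 h. MIC is the lowest concentration with no growth. FIC = MIC in combination / MIC alone; FIC index = sum of both FICs.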

[4] = test system: Pseudomonas aeruginosa PAO1; assay: Inhibition of RND efflux pump in Pseudomonas aeruginosa PAO1 assessed as potentiation of minocycline-induced antibacterial activity at 8 ug/ml after 18 to 24 hrs by checker board assay; how it was run: as §2
[5] = test system: Pseudomonas aeruginosa; assay: Antibacterial activity against XDR Pseudomonas aeruginosa isolate P262-101856 infected in Galleria mellonella assessed as protection against bacterial infection by measuring larval death at 75 mg/kg up to 24 hrs relative to control; type: functional
How it was run: (§3)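 G. mellonella larvae infected with 1.0 × 10^5/mL CFU of XDR P. aeruginosa 101856. A single-dose injection of agent, alone or with minocycline, given 2 h post-infection. Survival scored up to 24 h. 15 larvae per experiment from different batches, two experiments per dosage (n = 30). Significance 0 vs 24 h at P ≤ 0.05.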

[6] = test system: Pseudomonas aeruginosa; assay: (§4) Inhibition of RND efflux pump in XDR Pseudomonas aeruginosa isolate P262-101856 infected in Galleria mellonella assessed as potentiation of minocycline-induced antibacterial activity by measuring larval survival rate at 75 mg/kg co-treated with 75 mg/kg minocycline measured after 24 hrs relative to control; type: organism-based; how it was run: as §3
[7] = test system: Pseudomonas aeruginosa; assay: as §4, with “death” for “survival”; type: organism-based; design: scale not given: the % may be the effect or the level left; how it was run: as §3
[8] = test system: Klebsiella pneumoniae; assay: Inhibition of RND efflux pump in Klebsiella pneumoniae isolate 116381 assessed as potentiation of minocycline-induced antibacterial activity by measuring minocycline MIC at 8 ug/ml after 18 to 24 hrs by microbroth dilution assay (reference value: 128 ug/ml); how it was run: as §1
[9] = test system: Enterobacter cloacae; assay: Inhibition of RND efflux pump in Enterobacter cloacae isolate 117029 assessed as potentiation of minocycline-induced antibacterial activity by measuring minocycline MIC at 8 ug/ml after 18 to 24 hrs by microbroth dilution assay (reference value: 128 to 256 ug/ml); how it was run: as §1
[10] = test system: Klebsiella pneumoniae; assay: Inhibition of RND efflux pump in Klebsiella pneumoniae isolate 116381 assessed as potentiation of minocycline-induced antibacterial activity at 8 ug/ml after 18 to 24 hrs by microbroth dilution assay; how it was run: as §2
[11] = test system: Enterobacter cloacae; assay: Inhibition of RND efflux pump in Enterobacter cloacae isolate 117029 assessed as potentiation of minocycline-induced antibacterial activity at 8 ug/ml after 18 to 24 hrs by microbroth dilution assay; how it was run: as §2
[12] = test system: Klebsiella pneumoniae; assay: Antibacterial activity against Klebsiella pneumoniae isolate 116381 after 18 to 24 hrs by microbroth dilution assay; type: functional; how it was run: as §2
[13] = test system: Enterobacter cloacae; assay: Antibacterial activity against Enterobacter cloacae isolate 117029 after 18 to 24 hrs by microbroth dilution assay; type: functional; how it was run: as §2
[14] = test system: Pseudomonas aeruginosa PAO1; assay: Inhibition of RND efflux pump in Pseudomonas aeruginosa PAO1 assessed as increase in tetracycline uptake up to 5.7 ug/ml measured at 1 min interval for 30 mins by fluorescence assay
[15] = test system: Pseudomonas aeruginosa PAO1; assay: Inhibition of RND efflux pump in Pseudomonas aeruginosa PAO1 assessed as increase in tetracycline uptake up to 8.2 ug/ml measured at 1 min interval for 30 mins by fluorescence assay
How it was run: (§5)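 Tetracycline uptake assay in P. aeruginosa PAO1: enhancement of tetracycline fluorescence as it enters cells, monitored with compound present at several concentrations.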

[16] = test system: Pseudomonas aeruginosa; assay: Antibacterial activity against Pseudomonas aeruginosa PAO1 assessed as ratio of MIC after 25 serial passages at sub-MIC to MIC after 1 passage by microbroth dilution assay; type: functional
[17] = test system: Pseudomonas aeruginosa PAO1; assay: Inhibition of RND efflux pump in Pseudomonas aeruginosa PAO1 assessed as potentiation of minocycline-induced antibacterial activity by measuring fold reduction in minocycline MIC at 8 ug/ml after 18 to 24 hrs by microbroth dilution assay relative to minocycline alone; how it was run: as §1
[18] = Toxicity in Galleria mellonella assessed as death at 100 mg/kg after 24 hrs relative to control; type: organism-based; settings: in vivo, read-out: Activity
[19] = test system: Pseudomonas aeruginosa PAO1; assay: Inhibition of RND efflux pump in Pseudomonas aeruginosa PAO1 assessed as increase in tetracycline uptake at 13.6 ug/ml measured at 1 min interval for 30 mins by fluorescence assay; how it was run: as §5
[20] = test system: Pseudomonas aeruginosa PAO1; assay: Inhibition of RND efflux pump in Pseudomonas aeruginosa PAO1 assessed as potentiation of minocycline-induced antibacterial activity by measuring ratio of minocycline MIC after 25 serial passages to minocycline MIC at sub-MIC after 18 to 24 hrs by microbroth dilution assay
[21] = test system: Pseudomonas aeruginosa; assay: Induction of cytoplasmic membrane depolarization in Pseudomonas aeruginosa PAO1 at 16 ug/ml by DiSC3(5) dye based fluorescence assay; type: functional
How it was run: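 Cytoplasmic membrane depolarization in P. aeruginosa PAO1, monitored by DiSC3(5) fluorescence across a range of compound concentrations. Colistin served as positive control.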

[22] = test system: Pseudomonas aeruginosa; assay: Induction of outer membrane permeabilization in Pseudomonas aeruginosa PAO1 assessed as increase in tetracycline uptake at 29 ug/ml measured at 1 min interval for 30 mins by fluorescence assay; type: functional; how it was run: as §5

**Q.** With N#CC(C#N)=NNc1cccc(Cl)c1 as the compound, how does the Activity [1] read?
**A.** Active

**Q.** For c1ccc2c(CN3CCNCC3)cccc2c1, which MIC [2] is on record?
**A.** 8 µg/mL

**Q.** What about the MIC [3] of the same compound?
**A.** 512 µg/mL (≈ 2260 µM)

**Q.** What about the fractional inhibitory concentration index (FICI) [4] of the same compound?
**A.** 1.02

**Q.** And the Activity [5]?
**A.** 100%

**Q.** And the Survival [6]?
**A.** 0%

**Q.** What about the Activity [7] of the same compound?
**A.** 100%

**Q.** What about the MIC [8] of the same compound?
**A.** 128 µg/mL

**Q.** And the MIC [9]?
**A.** 128 µg/mL

**Q.** What about the fractional inhibitory concentration index (FICI) [10] of the same compound?
**A.** 0.25 to 0.38

**Q.** And the fractional inhibitory concentration index (FICI) [11]?
**A.** > 0.5

**Q.** What about the MIC [12] of the same compound?
**A.** > 512 µg/mL

**Q.** And the MIC [13]?
**A.** > 512 µg/mL

**Q.** And the inhibition [14]?
**A.** inactive

**Q.** With Cetrimonium bromide as the compound, how does the fractional inhibitory concentration index (FICI) [4] read?
**A.** 0.75

**Q.** For NC[C@H]1O[C@H](O[C@H]2[C@H](OCCCCCCCCCCN3CCN(Cc4cccc5ccccc45)CC3)[C@@H](O[C@H]3O[C@H](CO)[C@@H](O)[C@H](N)[C@H]3O)[C@H](N)C[C@@H]2N)[C@H](N)C[C@@H]1O.O=C(O)C(F)(F)F.O=C(O)C(F)(F)F.O=C(O)C(F)(F)F.O=C(O)C(F)(F)F.O=C(O)C(F)(F)F.O=C(O)C(F)(F)F.O=C(O)C(F)(F)F, which MIC [2] is on record?
**A.** 1 µg/mL

**Q.** What about the MIC [3] of the same compound?
**A.** > 512 µg/mL

**Q.** What about the fractional inhibitory concentration index (FICI) [4] of the same compound?
**A.** 0.125 to 0.14

**Q.** Which MIC [2] does the source give for Cl.Cl.Cl.Cl.Cl.Cl.Cl.NC[C@H]1O[C@H](O[C@H]2[C@H](OCCCCCCN3CCN(Cc4cccc5ccccc45)CC3)[C@@H](O[C@H]3O[C@H](CO)[C@@H](O)[C@H](N)[C@H]3O)[C@H](N)C[C@@H]2N)[C@H](N)C[C@@H]1O here?
**A.** 4 µg/mL

**Q.** What about the MIC [3] of the same compound?
**A.** > 512 µg/mL

**Q.** What about the fractional inhibitory concentration index (FICI) [4] of the same compound?
**A.** 0.25 to 0.5

**Q.** For Fc1ccc([C@@H]2CCNC[C@H]2COc2ccc3c(c2)OCO3)cc1 [PAROXETINE], which MIC [2] is on record?
**A.** 8 µg/mL

**Q.** What about the MIC [3] of the same compound?
**A.** 512 µg/mL (≈ 1550 µM)

**Q.** And the fractional inhibitory concentration index (FICI) [4]?
**A.** 1.02

**Q.** What about the Activity [7] of the same compound?
**A.** 100%

**Q.** What about the MIC [8] of the same compound?
**A.** 128 µg/mL

**Q.** And the MIC [9]?
**A.** 64 µg/mL

**Q.** What about the fractional inhibitory concentration index (FICI) [10] of the same compound?
**A.** 0.63

**Q.** And the fractional inhibitory concentration index (FICI) [11]?
**A.** 0.5

**Q.** What about the MIC [12] of the same compound?
**A.** 128 µg/mL (≈ 389 µM)

**Q.** And the MIC [13]?
**A.** 64 µg/mL (≈ 194 µM)

**Q.** What about the inhibition [15] of the same compound?
**A.** inactive

**Q.** Which MIC [3] does the source give for NC[C@H]1O[C@H](O[C@H]2[C@H](O)[C@@H](O[C@H]3O[C@H](CO)[C@@H](O)[C@H](N)[C@H]3O)[C@H](N)C[C@@H]2N)[C@H](N)C[C@@H]1O [TOBRAMYCIN] here?
**A.** 0.25 µg/mL (≈ 0.535 µM)

**Q.** What about the fractional inhibitory concentration index (FICI) [4] of the same compound?
**A.** 1.06

**Q.** And the Ratio [16]?
**A.** 256

**Q.** For CN(C)c1ccc(O)c2c1C[C@H]1C[C@H]3[C@H](N(C)C)C(O)=C(C(N)=O)C(=O)[C@@]3(O)C(O)=C1C2=O [MINOCYCLINE], which Activity [5] is on record?
**A.** 100%

**Q.** And the Ratio [16]?
**A.** 16

**Q.** Which MIC [2] does the source give for Cl.Cl.Cl.Cl.Cl.Cl.Cl.NC[C@H]1O[C@H](O[C@H]2[C@H](OCCCCCCCCN3CCN(Cc4cccc5ccccc45)CC3)[C@@H](O[C@H]3O[C@H](CO)[C@@H](O)[C@H](N)[C@H]3O)[C@H](N)C[C@@H]2N)[C@H](N)C[C@@H]1O here?
**A.** 2 µg/mL

**Q.** What about the MIC [3] of the same compound?
**A.** > 512 µg/mL

**Q.** What about the fractional inhibitory concentration index (FICI) [4] of the same compound?
**A.** 0.125 to 0.25

**Q.** Which MIC [2] does the source give for Cl.Cl.Cl.Cl.Cl.Cl.Cl.NC[C@H]1O[C@H](O[C@H]2[C@H](OCCN3CCN(Cc4cccc5ccccc45)CC3)[C@@H](O[C@H]3O[C@H](CO)[C@@H](O)[C@H](N)[C@H]3O)[C@H](N)C[C@@H]2N)[C@H](N)C[C@@H]1O here?
**A.** 4 µg/mL

**Q.** What about the MIC [3] of the same compound?
**A.** 128 µg/mL

**Q.** And the fractional inhibitory concentration index (FICI) [4]?
**A.** 0.53

**Q.** Which results are given for Cl.Cl.Cl.Cl.Cl.Cl.Cl.NC[C@H]1O[C@H](O[C@H]2[C@H](OCCCCN3CCN(Cc4cccc5ccccc45)CC3)[C@@H](O[C@H]3O[C@H](CO)[C@@H](O)[C@H](N)[C@H]3O)[C@H](N)C[C@@H]2N)[C@H](N)C[C@@H]1O?
**A.** MIC [2]: 4 µg/mL; MIC [3]: 512 µg/mL; fractional inhibitory concentration index (FICI) [4]: 0.25 to 0.5

**Q.** What does the source list for NC[C@@H]1CN[C@@H](C(=O)N[C@H](CCc2ccccc2)C(=O)Nc2ccc3ccccc3c2)C1?
**A.** MIC [2]: 1 µg/mL; MIC [3]: 256 µg/mL (≈ 595 µM); fractional inhibitory concentration index (FICI) [4]: 0.13; fold change (FC) [17]: 8; mortality at 24 h [18]: 80%; MIC [8]: 4 µg/mL; MIC [9]: 8 µg/mL; fractional inhibitory concentration index (FICI) [10]: 0.06; fractional inhibitory concentration index (FICI) [11]: 0.13; MIC [12]: 256 µg/mL (≈ 595 µM); MIC [13]: 64 µg/mL (≈ 149 µM); inhibition [19]: Active; Ratio [20]: 4

**Q.** Which results are given for COLISTIN?
**A.** fractional inhibitory concentration index (FICI) [4]: 0.5; Activity [21]: Active; Activity [22]: Active; Ratio [16]: > 1024
